{"source": "ChEMBL document CHEMBL5331111", "about": "“Synthetic Biology Facilitates Semisynthetic Development of Type V Glycopeptide Antibiotics Targeting Vancomycin-Resistant Enterococcus” (J Med Chem, 2023)", "key": {"[1]": {"system": "Enterococcus faecium", "experiment": "Antibacterial activity against Vancomycin-resistant Enterococcus faecium ATCC 700221 infected in cyclophosphamide induced neutropenic thigh infection CD-1 mouse model assessed as increase in survival rate at 100 mg/kg, ip qid measured after 24 hrs post-infection", "type": "functional, organism-based", "in_short": "(§1)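 Female CD-1 mice, 6–10 weeks old, made neutropenic with i.p. cyclophosphamide (150 mg/kg day 4, 100 mg/kg day 1). About 1 × 10^6 CFU of E. faecium ATCC 700221, grown in BHI with vancomycin, were injected into each thigh. Dosing was i.p. at 1, 3, 5 and 20 h post-infection, in PEG400/DMSO/H₂O (45/5/50) vehicle, with vehicle controls. Mice were euthanized at 24 h.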"}, "[2]": {"system": "Mycobacteroides abscessus", "experiment": "Antimycobacterial activity against Mycobacterium abscessus ATCC 19977 assessed as inhibition of bacterial growth measured after 2 days by resazurin dye based analysis", "type": "functional", "conditions": "ATCC 19977, 48 h, time 2 day", "in_short": "(§2)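 Cultured in 7H9 with 0.2% glycerol, 10% OADC and 0.05% Tween-80. Inoculum diluted to ~5 × 10^5 CFU/mL and confirmed at 3–8 × 10^5 by plating on 7H10 agar. Growth read at 2 days, then 30 μg/mL resazurin added for one more day. Values averaged from at least two experiments.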"}, "[3]": {"system": "Enterococcus faecium", "experiment": "Antibacterial activity against Enterococcus faecium WCC 0499 assessed as inhibition of bacterial growth by Mueller-Hinton broth based assay", "type": "functional"}, "[4]": {"system": "Enterococcus faecium", "experiment": "Antibacterial activity against Enterococcus faecium WCC 0496 assessed as inhibition of bacterial growth by Mueller-Hinton broth based assay", "type": "functional"}, "[5]": {"system": "Enterococcus faecium", "experiment": "Antibacterial activity against Enterococcus faecium WCC 0586 assessed as inhibition of bacterial growth by Mueller-Hinton broth based assay", "type": "functional"}, "[6]": {"system": "Enterococcus faecium", "experiment": "Antibacterial activity against Enterococcus faecium WCC 0502 assessed as inhibition of bacterial growth by Mueller-Hinton broth based assay", "type": "functional"}, "[7]": {"system": "Enterococcus faecium", "experiment": "Antibacterial activity against Enterococcus faecium WCC 0537 assessed as inhibition of bacterial growth by Mueller-Hinton broth based assay", "type": "functional"}, "[8]": {"system": "Enterococcus faecium", "experiment": "Antibacterial activity against vancomycin-resistant Enterococcus faecium ATCC 700221 assessed as inhibition of bacterial growth by Mueller-Hinton broth based assay", "type": "functional"}, "[9]": {"system": "Enterococcus faecium", "experiment": "Antibacterial activity against Enterococcus faecium WCC 0516 assessed as inhibition of bacterial growth by Mueller-Hinton broth based assay", "type": "functional"}, "[10]": {"system": "Enterococcus faecium", "experiment": "Antibacterial activity against Enterococcus faecium WCC 0553 assessed as inhibition of bacterial growth by Mueller-Hinton broth based assay", "type": "functional"}, "[11]": {"system": "Mycolicibacterium smegmatis", "experiment": "Antimycobacterial activity against Mycobacterium smegmatis MC2 155 assessed as inhibition of bacterial growth measured after 2 days by resazurin dye based analysis", "type": "functional", "conditions": "MC2 155, 48 h, time 2 day", "in_short": "(§3)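 Strains grown in 7H9 broth with 0.2% glycerol, 10% OADC and 0.05% Tween-80. Inoculum was about 5 × 10^5 CFU/mL, checked by plating on 7H10/OADC agar to be 3–8 × 10^5. Read at 2 days for M. smegmatis and 7 days for M. tuberculosis H37Ra, M. bovis and M. avium. Resazurin 30 μg/mL was then added for one further day. Values are averages of at least two experiments.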"}, "[12]": {"system": "Enterococcus faecium", "experiment": "Antibacterial activity against Enterococcus faecium WCC 0491 assessed as inhibition of bacterial growth by Mueller-Hinton broth based assay", "type": "functional"}, "[13]": {"experiment": "Antimycobacterial activity against Mycobacterium avium subsp. avium ATCC 25291 assessed as inhibition of bacterial growth measured after 7 days by resazurin dye based analysis", "type": "functional", "conditions": "ATCC 25291, 168 h, time 7 day", "in_short": "as §3"}, "[14]": {"system": "Enterococcus faecium", "experiment": "Antibacterial activity against Vancomycin-resistant Enterococcus faecium ATCC 700221 infected in cyclophosphamide induced neutropenic thigh infection CD-1 mouse model assessed as reduction in weight loss at 100 mg/kg, ip qid measured after 24 hrs post-infection", "type": "functional, organism-based", "in_short": "as §1"}, "[15]": {"system": "Enterococcus faecium", "experiment": "Antibacterial activity against Enterococcus faecium WCC 0498 assessed as inhibition of bacterial growth by Mueller-Hinton broth based assay", "type": "functional"}, "[16]": {"system": "Enterococcus gallinarum", "experiment": "Antibacterial activity against vancomycin-resistant Enterococcus gallinarum ATCC 49573 assessed as inhibition of bacterial growth by Mueller-Hinton broth based assay", "type": "functional"}, "[17]": {"system": "Bacillus subtilis", "experiment": "Antibacterial activity against Bacillus subtilis 168 assessed as reduction in bacterial growth by Mueller-Hinton broth based assay", "type": "functional", "in_short": "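Broth MIC by standard procedure in Mueller-Hinton broth, for both B. subtilis 168 and S. aureus ATCC 33591.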"}, "[18]": {"system": "Enterococcus faecium", "experiment": "Antibacterial activity against Enterococcus faecium WCC 0495 assessed as inhibition of bacterial growth by Mueller-Hinton broth based assay", "type": "functional"}, "[19]": {"system": "Enterococcus faecium", "experiment": "Antibacterial activity against Vancomycin-resistant Enterococcus faecium ATCC 700221 infected in cyclophosphamide induced neutropenic thigh infection CD-1 mouse model assessed as reduction in blood bacterial load at 100 mg/kg, ip qid measured after 24 hrs post-infection", "type": "functional", "in_short": "as §1"}, "[20]": {"experiment": "Hemolytic activity in human RBC incubated for 1 hr by absorbance based analysis", "type": "toxicity, cell-based, Erythrocyte", "conditions": "red blood cells (erythrocytes)", "in_short": "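Human K2-EDTA blood RBCs washed twice in 150 mM NaCl, resuspended in PBS pH 7.4, then diluted 1:50. Incubated with compound at 1% final DMSO for 1 h at 37 °C and pelleted at 500g for 5 min. Supernatant absorbance read at 540 nm. Controls were DMSO-only and a Triton X-100 dilution series (20% to 0.02%).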"}, "[21]": {"experiment": "Toxicity in cyclophosphamide induced neutropenic thigh infection CD-1 mouse model infected with Vancomycin-resistant Enterococcus faecium ATCC 700221 assessed as change in thigh weight at 100 mg/kg, ip qid measured after 24 hrs post-infection", "type": "organism-based", "conditions": "in vivo", "in_short": "as §1"}, "[22]": {"system": "Enterococcus faecalis", "experiment": "Antibacterial activity against vancomycin-resistant Enterococcus faecalis ATCC 51299 assessed as inhibition of bacterial growth by Mueller-Hinton broth based assay", "type": "functional"}, "[23]": {"system": "Enterococcus faecium", "experiment": "Antibacterial activity against Enterococcus faecium WCC 0545 assessed as inhibition of bacterial growth by Mueller-Hinton broth based assay", "type": "functional"}, "[24]": {"system": "Enterococcus faecium", "experiment": "Antibacterial activity against Enterococcus faecium WCC 0492 assessed as inhibition of bacterial growth by Mueller-Hinton broth based assay", "type": "functional"}, "[25]": {"experiment": "Cytotoxicity against HEK293 cells assessed as inhibition of cell growth incubated for 48 hrs by Cell-Titer Glo reagent based analysis", "type": "toxicity", "conditions": "human", "in_short": "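HEK293 cells seeded at 7500 cells/well in DMEM with 10% FBS, 2 mM glutamine and pen/strep, and left 18 h at 37 °C under 5% CO2. Compound then added at 1% final DMSO and incubated 48 h. Viability read by CellTiter-Glo luminescence and normalized to DMSO-only wells. Curves fitted by 4PL constrained to 0–1.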"}, "[26]": {"system": "Enterococcus faecium", "experiment": "Antibacterial activity against Enterococcus faecium WCC 0534 assessed as inhibition of bacterial growth by Mueller-Hinton broth based assay", "type": "functional"}, "[27]": {"system": "Mycolicibacterium fortuitum", "experiment": "Antimycobacterial activity against Mycobacterium fortuitum ATCC 6891 assessed as inhibition of bacterial growth measured after 2 days by resazurin dye based analysis", "type": "functional", "conditions": "ATCC 6891, 48 h, time 2 day", "in_short": "as §2"}, "[28]": {"system": "Enterococcus faecium", "experiment": "Antibacterial activity against Enterococcus faecium WCC 0587 assessed as inhibition of bacterial growth by Mueller-Hinton broth based assay", "type": "functional"}, "[29]": {"system": "Enterococcus faecium", "experiment": "Antibacterial activity against vancomycin-resistant Enterococcus faecium WCC 0541 assessed as inhibition of bacterial growth by Mueller-Hinton broth based assay", "type": "functional"}, "[30]": {"experiment": "Toxicity in cyclophosphamide induced neutropenic thigh infection CD-1 mouse model infected with Vancomycin-resistant Enterococcus faecium ATCC 700221 assessed as change in spleen weight at 100 mg/kg, ip qid measured after 24 hrs post-infection", "type": "organism-based", "conditions": "in vivo", "in_short": "as §1"}, "[31]": {"system": "Enterococcus faecium", "experiment": "Antibacterial activity against Enterococcus faecium WCC 0533 assessed as inhibition of bacterial growth by Mueller-Hinton broth based assay", "type": "functional"}, "[32]": {"system": "Enterococcus faecium", "experiment": "Antibacterial activity against Enterococcus faecium WCC 0558 assessed as inhibition of bacterial growth by Mueller-Hinton broth based assay", "type": "functional"}, "[33]": {"system": "Enterococcus faecium", "experiment": "Antibacterial activity against Enterococcus faecium WCC 0528 assessed as inhibition of bacterial growth by Mueller-Hinton broth based assay", "type": "functional"}, "[34]": {"system": "Mycobacterium tuberculosis", "experiment": "Antimycobacterial activity against Mycobacterium tuberculosis H37Ra assessed as inhibition of bacterial growth measured after 7 days by resazurin dye based analysis", "type": "functional", "conditions": "168 h, time 7 day", "in_short": "as §3"}, "[35]": {"system": "Enterococcus faecium", "experiment": "Antibacterial activity against Enterococcus faecium WCC 0506 assessed as inhibition of bacterial growth by Mueller-Hinton broth based assay", "type": "functional"}}, "note": "Activity calls are given as the source filed them. The rule behind the calls is not given here.", "data": [{"smiles": "CN(C)CCCNC(=O)[C@@H]1NC(=O)[C@@H]2Cc3ccc(cc3)Oc3cc4cc(c3O)-c3ccc5c(c[nH]c5c3)C[C@@H](NC(=O)C(NC(=O)CCCCCN)c3ccc(O)cc3)C(=O)N[C@H](c3ccc(O)cc3)C(=O)N[C@H]4C(=O)N[C@@H](C(=O)N2C)c2ccc(cc2)Oc2cc1ccc2O", "note": "(stereo not given in full)", "values": [{"measurement": "Activity", "setting": "[1]", "result": "Active"}, {"measurement": "MIC", "setting": "[2]", "result": 2, "unit": "µg/mL"}, {"measurement": "MIC", "setting": "[3]", "result": 1, "unit": "µg/mL"}, {"measurement": "MIC", "setting": "[4]", "result": 1, "unit": "µg/mL"}, {"measurement": "MIC", "setting": "[5]", "result": 1, "unit": "µg/mL"}, {"measurement": "MIC", "setting": "[6]", "result": 1, "unit": "µg/mL"}, {"measurement": "MIC", "setting": "[7]", "result": 2, "unit": "µg/mL"}, {"measurement": "MIC", "setting": "[8]", "result": 0.5, "unit": "µg/mL"}, {"measurement": "MIC", "setting": "[9]", "result": 0.5, "unit": "µg/mL"}, {"measurement": "MIC", "setting": "[10]", "result": 1, "unit": "µg/mL"}, {"measurement": "MIC", "setting": "[11]", "result": 0.5, "unit": "µg/mL"}, {"measurement": "MIC", "setting": "[12]", "result": 1, "unit": "µg/mL"}, {"measurement": "MIC", "setting": "[13]", "result": "> 128", "unit": "µg/mL"}, {"measurement": "Activity", "setting": "[14]", "result": "Active"}, {"measurement": "MIC", "setting": "[15]", "result": 2, "unit": "µg/mL"}, {"measurement": "MIC", "setting": "[16]", "result": 2, "unit": "µg/mL"}, {"measurement": "MIC", "setting": "[17]", "result": 1, "unit": "µg/mL"}, {"measurement": "MIC", "setting": "[18]", "result": 1, "unit": "µg/mL"}, {"measurement": "log(activity)", "setting": "[19]", "result": 3, "unit": "CFU/g"}, {"measurement": "IC50 at 1 h", "setting": "[20]", "result": "> 256", "unit": "µg/mL"}, {"measurement": "Activity", "setting": "[21]", "result": "Non-Toxic"}, {"measurement": "MIC", "setting": "[22]", "result": 1, "unit": "µg/mL"}, {"measurement": "MIC", "setting": "[23]", "result": 2, "unit": "µg/mL"}, {"measurement": "MIC", "setting": "[24]", "result": 2, "unit": "µg/mL"}, {"measurement": "IC50 at 48 h", "setting": "[25]", "result": "> 256", "unit": "µg/mL"}, {"measurement": "MIC", "setting": "[26]", "result": 0.5, "unit": "µg/mL"}, {"measurement": "MIC", "setting": "[27]", "result": 2, "unit": "µg/mL"}, {"measurement": "MIC", "setting": "[28]", "result": 1, "unit": "µg/mL"}, {"measurement": "MIC", "setting": "[29]", "result": 1, "unit": "µg/mL"}, {"measurement": "Activity", "setting": "[30]", "result": "Non-Toxic"}, {"measurement": "MIC", "setting": "[31]", "result": 0.5, "unit": "µg/mL"}, {"measurement": "MIC", "setting": "[32]", "result": 1, "unit": "µg/mL"}, {"measurement": "MIC", "setting": "[33]", "result": 1, "unit": "µg/mL"}, {"measurement": "MIC", "setting": "[34]", "result": 32, "unit": "µg/mL"}, {"measurement": "MIC", "setting": "[35]", "result": 1, "unit": "µg/mL"}]}]}
